Bioassay records as filed in PubChem BioAssay.
DNA FID counter: compounds displacing fluorescent DNA intercalator, primary screen, artefact control for HCV NS3 helicase inhibitor project, biochemical, FID fluorescence; actives 0.17% (n = 290,000); inhibition, % at 7.9 µM; DNA fluorescent intercalator displacement; in the data active = inhibition above about 37%;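 also: higher means more ethidium bromide displaced from hairpin DNA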
TRPC4 act: activators of mouse TRPC4 channel, primary screen, Fluo4 calcium, HEK293 TRPC4beta/mu-opioid cells; B-score at 10 µM; actives 0.49% (n = 310,000); Fluo4 calcium fluorescence; hits give high values;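 active = B-score above 5 SD of library B-scores, and initial fluorescence ratio not above library mean plus 5 SD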;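 also: positive B-score marks a calcium rise read as TRPC4 activation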
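Assay system: HEK293 stable line with TRPC4beta plus mu-opioid receptor; schedule: 45 min room-temperature Fluo4 loading, 110 s read; technique: kinetic Fluo4 calcium fluorescence; evaluation: integrated baseline-normalised fluorescence ratio, converted to per-well B score; controls: buffer (low) and maximal DAMGO (high)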
TRPC4 potent: positive allosteric modulators of TRPC4, primary screen, cell-based, mouse TRPC4beta, HEK293 mu-opioid, Fluo-4 calcium; actives 0.42% (n = 310,000); B-score at 10 µM; DAMGO EC20, Fluo-4 Ca2+ flux; hits give high values; Short transient receptor potential channel 4 (Mus musculus), Q9QUQ5;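 active = B-score of calcium response area above 5 SD of library B-scores, with initial fluorescence ratio within 5 SD of library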
TRPC6 activator: mouse TRPC6 channel activators, primary screen, cell-based, HEK293, membrane potential dye; HEK293-TRPC6 membrane potential dye fluorescence; hits give high values; Short transient receptor potential channel 6 (Mus musculus), Q61143; actives 0.13% (n = 310,000); B-score at 10 µM;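 active = B-score of the integrated fluorescence ratio above library mean plus 3 SD, and starting fluorescence ratio within library mean plus 5 SD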;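 also: higher score means more depolarization so channel activation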
TRPC6 inhibitor: mouse TRPC6 channel inhibitors, primary screen, cell-based, HEK293, membrane potential dye; AID 2553, 2010; ACh-evoked depolarization; hits give low values; B-score at 10 µM; actives 1.1% (n = 310,000); Short transient receptor potential channel 6 (Mus musculus), Q61143;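 active = B-score under library mean minus 3 SD, initial fluorescence not abnormally high, positive integrated signal ratio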;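 also: B-score derived from integrated fluorescence ratio over the kinetic read; more negative B-score means stronger inhibition of depolarization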
TRPC4 inh: inhibitors of mouse TRPC4 channel, primary screen, Fluo4 calcium, HEK293 TRPC4beta/mu-opioid cells; Short transient receptor potential channel 4 (Mus musculus), Q9QUQ5; DAMGO-evoked Fluo4 calcium flux; hits give low values; B-score at 10 µM; actives 0.39% (n = 300,000); AID 2247, 2010;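 active = B-score over 3 SD under the library average, no early fluorescence shift, positive overall ratio signal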
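Assay system: TRPC4beta/mu-opioid receptor HEK293 cell line; compound dosing: single concentration per test compound; detection: Fluo4 Ca2+ flux fluorescence; evaluation: per-well B score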
Hits are given with their value; . = inactive; / = not tested or not shown. Sampled rows, rich in hits. Any-hit rate of the full collection: about 2.3%.

SMILES	DNA FID counter	TRPC4 act	TRPC4 potent	TRPC6 activator	TRPC6 inhibitor	TRPC4 inh
CCOc1ccc(S(=O)(=O)N2CCCCC2)c(C)c1C	.	.	14	.	.	.
CCC(=O)c1ccc(OCC(=O)OCC(=O)NCC2CCCCC2)cc1	/	.	.	.	.	.
c1ccc2c(N3CCCCCC3)nc(-c3ccncc3)nc2c1	.	.	.	.	.	.
CNCCCOc1ccc2c(c1)CCC2	.	80	20	.	.	.
CCc1cc(=O)oc2cc(OCC(=O)N3CCC[C@H]3C(=O)O)ccc12	95	.	.	.	.	.
CCOC(=O)C1(CC2CC2)CCN(Cc2cn[nH]c2-c2ccccc2)CC1	.	48	.	.	.	-8
Cc1nc(N2CCN(C)CC2)c2sc(=S)n(-c3ccccc3)c2n1	.	.	.	.	.	.
CCCN(CCC)CCCNC(=O)c1cc2cc3ccc(Cl)cc3nc2o1	.	53	.	.	.	.
Cc1cc(-c2nnc(SCC(=O)Nc3ccccc3C(F)(F)F)o2)c(C)n1-c1ccccc1	.	.	.	.	.	.
CN(C1CCCCC1)S(=O)(=O)CCNC(=O)c1ccccc1	/	.	.	.	.	.
Cc1c(NC(=O)c2cc(-c3cccs3)nc3ccccc23)c(=O)n(-c2ccccc2)n1C	.	.	.	.	.	.
CCOC(=O)C1(Cc2ccccc2)CCN(Cc2cnn(CC)c2)CC1	.	124	.	.	.	.
COc1ccc(CN=C2NN=C(c3ccc(Cl)cc3)CS2)cc1	.	.	.	.	.	-6
Cc1ccc2c(c1)N(C(=O)CCC(=O)Nc1ccccc1Cl)CC(C)O2 (configuration not stated)	.	.	.	.	.	-8
COc1ccc(CN(C(=O)CN2C(=O)C(C)Oc3ccccc32)C2CCCC2)c(OC)c1 (configuration not stated)	.	.	.	.	.	.
CCCCN(C)CCNC(=S)Nc1ccc2nc(N3CCN(CC)CC3)cc(C)c2c1	45.9	.	16	.	.	.
Cc1ccc(C(=O)NNC(=O)/C=C\C(=O)O)cc1	.	.	.	.	.	.
O=C(c1cc(-c2ccccc2)nc2ccccc12)N1CCCC1	.	.	.	.	.	.
CCOc1ccc(S(=O)(=O)NC(C)(C)C)cc1-c1nc2c(C(C)(C)C)nn(C)c2c(=O)[nH]1	.	.	11	.	.	.
O=C1Nc2cc(C(=O)NCCCN3CCOCC3)ccc2S/C1=C/c1cccc(Cl)c1	.	.	.	.	.	.
CCN1CCN(c2cc(C)c3cc(NC(=S)NCCN(C)C)ccc3n2)CC1	49.4	.	.	.	.	.
O=[N+]([O-])c1ccc(O)c(Nc2c([N+](=O)[O-])ccc3nonc23)c1	.	.	.	.	.	.
COc1cccc(CC2(CO)CCN(S(=O)(=O)c3ccc(OC)cc3OC)CC2)c1	.	.	.	.	.	.
Cc1ccc(C)c(N(C(=O)c2snc(C(N)=O)c2N)C(C(=O)NCC2CCCO2)c2cccs2)c1 (configuration not stated)	.	.	.	.	.	.
CCn1nc([N+](=O)[O-])c(C(C#N)c2nc3cc(C(F)(F)F)ccc3s2)c(Cl)c1=O (configuration not stated)	.	.	.	.	-10.8	.
SMILES	DNA FID counter	TRPC4 act	TRPC4 potent	TRPC6 activator	TRPC6 inhibitor	TRPC4 inh
CNCCOc1ccc(Cl)c(Cl)c1	.	75	40	.	.	.
CCc1cccc(C)c1NC(=S)NCC(c1cccnc1)N(C)C (configuration not stated)	.	91	.	.	.	.
Cc1ccc2[nH]c3c(=O)n(CCN4CCOCC4)cnc3c2c1	.	.	.	.	.	.
Cc1ccc(C(=O)OCC(=O)N2CCc3ccccc32)cc1	.	.	11	.	.	.
Cc1ccccc1C(=O)OC1CCCN(C)C1 (configuration not stated)	.	.	14	.	.	.
O=[N+]([O-])c1ccc2nc(SCc3cn4ccccc4n3)[nH]c2c1	.	.	.	.	.	.
